The M2OR odorant receptor database

How the values were obtained:
Conditions in all cases: stereoisomer not certain
UniProt L7MU75 = molecular target: T1, UniProt L7MU75
T1 sequence (whole entry): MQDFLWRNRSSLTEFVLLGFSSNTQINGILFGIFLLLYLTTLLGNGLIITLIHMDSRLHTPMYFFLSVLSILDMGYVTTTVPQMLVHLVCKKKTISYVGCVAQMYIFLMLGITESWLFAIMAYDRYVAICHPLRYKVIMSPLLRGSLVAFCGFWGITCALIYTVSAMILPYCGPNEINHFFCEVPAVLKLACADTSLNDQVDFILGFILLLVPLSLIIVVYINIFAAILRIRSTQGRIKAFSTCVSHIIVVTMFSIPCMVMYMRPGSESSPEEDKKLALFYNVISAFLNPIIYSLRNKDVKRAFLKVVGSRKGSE
Summary of the method: (§1)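 Assay methods differ from source to source, frequently being transient luciferase assays in mammalian cell lines. For each receptor–molecule pair, the label responsive (active) applies when the original authors judged the measured signal statistically different from baseline, and non-responsive (inactive) applies otherwise.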

UniProt L7N210 = molecular target: T2, UniProt L7N210
T2 sequence (whole entry): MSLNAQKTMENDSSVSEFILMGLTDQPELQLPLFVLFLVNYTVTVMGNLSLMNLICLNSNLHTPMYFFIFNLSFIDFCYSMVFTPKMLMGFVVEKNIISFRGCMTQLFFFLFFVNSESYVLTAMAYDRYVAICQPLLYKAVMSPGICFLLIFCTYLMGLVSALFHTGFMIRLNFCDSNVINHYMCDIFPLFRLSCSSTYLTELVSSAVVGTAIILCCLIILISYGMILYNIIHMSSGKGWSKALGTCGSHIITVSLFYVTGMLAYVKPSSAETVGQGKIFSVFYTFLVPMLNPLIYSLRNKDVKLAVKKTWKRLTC
Summary of the method: as §1

UniProt Q3KPB0 = molecular target: T3, UniProt Q3KPB0
T3 sequence (whole entry): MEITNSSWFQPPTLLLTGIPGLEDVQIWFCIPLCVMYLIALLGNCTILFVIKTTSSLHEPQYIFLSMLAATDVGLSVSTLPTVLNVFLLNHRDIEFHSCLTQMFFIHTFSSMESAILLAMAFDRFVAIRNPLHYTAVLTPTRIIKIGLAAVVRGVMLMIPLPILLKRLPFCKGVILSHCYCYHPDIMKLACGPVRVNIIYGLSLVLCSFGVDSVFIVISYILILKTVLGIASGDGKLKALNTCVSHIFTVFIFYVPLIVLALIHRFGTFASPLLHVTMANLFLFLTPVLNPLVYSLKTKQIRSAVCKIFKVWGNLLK
Summary of the method: as §1

UniProt Q3U0P3 = molecular target: T4, UniProt Q3U0P3
T4 sequence (whole entry): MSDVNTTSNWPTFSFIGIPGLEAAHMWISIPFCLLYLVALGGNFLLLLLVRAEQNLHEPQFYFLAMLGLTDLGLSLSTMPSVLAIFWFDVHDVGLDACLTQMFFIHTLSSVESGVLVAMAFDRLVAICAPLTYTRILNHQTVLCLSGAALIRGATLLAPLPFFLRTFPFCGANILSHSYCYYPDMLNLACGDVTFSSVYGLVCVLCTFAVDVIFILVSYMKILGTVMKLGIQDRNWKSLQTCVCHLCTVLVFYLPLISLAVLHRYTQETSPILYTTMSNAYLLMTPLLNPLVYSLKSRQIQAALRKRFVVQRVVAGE
Summary of the method: as §1

UniProt Q7TQU8 = molecular target: T5, UniProt Q7TQU8
T5 sequence (whole entry): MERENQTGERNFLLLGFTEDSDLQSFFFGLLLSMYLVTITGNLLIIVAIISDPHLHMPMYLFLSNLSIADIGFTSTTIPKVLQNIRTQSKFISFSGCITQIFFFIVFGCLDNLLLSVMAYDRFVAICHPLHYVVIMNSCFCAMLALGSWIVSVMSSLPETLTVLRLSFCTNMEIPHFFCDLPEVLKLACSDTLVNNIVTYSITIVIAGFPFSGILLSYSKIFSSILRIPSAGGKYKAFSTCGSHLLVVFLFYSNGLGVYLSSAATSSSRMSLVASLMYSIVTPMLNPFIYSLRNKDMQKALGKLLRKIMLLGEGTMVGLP
Summary of the method: as §1

UniProt Q7TQV4 = molecular target: T6, UniProt Q7TQV4
T6 sequence (whole entry): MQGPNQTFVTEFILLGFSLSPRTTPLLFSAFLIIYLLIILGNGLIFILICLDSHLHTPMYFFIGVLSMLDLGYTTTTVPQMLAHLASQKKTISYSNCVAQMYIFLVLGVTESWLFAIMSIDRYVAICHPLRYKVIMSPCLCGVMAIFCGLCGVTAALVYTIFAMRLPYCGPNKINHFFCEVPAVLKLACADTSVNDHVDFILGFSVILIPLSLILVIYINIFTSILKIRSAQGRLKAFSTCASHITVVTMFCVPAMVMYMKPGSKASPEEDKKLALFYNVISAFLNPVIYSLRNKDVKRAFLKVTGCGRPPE
Summary of the method: as §1

UniProt Q7TR71 = molecular target: T7, UniProt Q7TR71
T7 sequence (whole entry): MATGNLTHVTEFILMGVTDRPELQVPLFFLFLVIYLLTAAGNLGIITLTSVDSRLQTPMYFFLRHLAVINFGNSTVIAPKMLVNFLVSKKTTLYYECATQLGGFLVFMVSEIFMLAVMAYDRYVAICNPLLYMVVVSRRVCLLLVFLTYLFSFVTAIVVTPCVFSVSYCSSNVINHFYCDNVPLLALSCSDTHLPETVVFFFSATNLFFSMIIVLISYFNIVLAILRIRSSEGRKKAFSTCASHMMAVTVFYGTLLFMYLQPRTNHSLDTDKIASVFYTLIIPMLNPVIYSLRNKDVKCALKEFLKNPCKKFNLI
Summary of the method: as §1

UniProt Q7TR79 = molecular target: T8, UniProt Q7TR79
T8 sequence (whole entry): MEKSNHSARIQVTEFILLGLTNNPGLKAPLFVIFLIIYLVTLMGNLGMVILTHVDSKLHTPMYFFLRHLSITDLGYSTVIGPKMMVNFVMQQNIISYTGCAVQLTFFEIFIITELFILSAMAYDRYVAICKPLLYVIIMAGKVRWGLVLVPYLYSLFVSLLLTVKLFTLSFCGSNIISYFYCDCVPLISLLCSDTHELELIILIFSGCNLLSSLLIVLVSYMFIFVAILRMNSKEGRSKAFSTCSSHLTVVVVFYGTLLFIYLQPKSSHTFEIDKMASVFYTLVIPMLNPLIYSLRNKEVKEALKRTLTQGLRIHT
Summary of the method: as §1

UniProt Q7TRA3 = molecular target: T9, UniProt Q7TRA3
T9 sequence (whole entry): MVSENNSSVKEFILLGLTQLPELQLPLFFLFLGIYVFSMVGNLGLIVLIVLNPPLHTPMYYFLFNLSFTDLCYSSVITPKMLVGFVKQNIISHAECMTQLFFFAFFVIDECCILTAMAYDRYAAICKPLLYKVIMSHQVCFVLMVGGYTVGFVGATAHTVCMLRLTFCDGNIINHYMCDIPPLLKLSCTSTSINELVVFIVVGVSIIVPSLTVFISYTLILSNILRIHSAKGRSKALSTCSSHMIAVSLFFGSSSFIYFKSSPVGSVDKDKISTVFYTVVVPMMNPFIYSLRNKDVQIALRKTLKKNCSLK
Summary of the method: as §1

UniProt Q7TRE4 = molecular target: T10, UniProt Q7TRE4
T10 sequence (whole entry): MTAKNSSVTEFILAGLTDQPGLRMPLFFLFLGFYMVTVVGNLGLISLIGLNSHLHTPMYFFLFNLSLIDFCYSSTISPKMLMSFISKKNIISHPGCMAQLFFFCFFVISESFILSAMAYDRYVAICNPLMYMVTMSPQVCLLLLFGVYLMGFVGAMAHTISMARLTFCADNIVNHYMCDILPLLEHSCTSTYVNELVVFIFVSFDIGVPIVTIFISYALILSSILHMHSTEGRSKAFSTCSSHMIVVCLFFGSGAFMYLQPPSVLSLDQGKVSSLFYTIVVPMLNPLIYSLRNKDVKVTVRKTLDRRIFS
Summary of the method: as §1

UniProt Q7TRM0 = molecular target: T11, UniProt Q7TRM0
T11 sequence (whole entry): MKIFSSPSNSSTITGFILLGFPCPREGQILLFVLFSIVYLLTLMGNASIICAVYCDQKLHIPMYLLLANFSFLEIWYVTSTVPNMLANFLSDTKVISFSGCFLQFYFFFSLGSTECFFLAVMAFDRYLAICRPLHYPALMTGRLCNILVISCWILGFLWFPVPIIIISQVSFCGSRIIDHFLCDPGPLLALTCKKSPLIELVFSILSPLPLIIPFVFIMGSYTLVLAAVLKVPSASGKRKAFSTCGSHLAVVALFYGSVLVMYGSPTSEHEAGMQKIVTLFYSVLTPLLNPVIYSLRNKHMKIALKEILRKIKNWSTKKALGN
Summary of the method: as §1

UniProt Q7TRN9 = molecular target: T12, UniProt Q7TRN9
T12 sequence (whole entry): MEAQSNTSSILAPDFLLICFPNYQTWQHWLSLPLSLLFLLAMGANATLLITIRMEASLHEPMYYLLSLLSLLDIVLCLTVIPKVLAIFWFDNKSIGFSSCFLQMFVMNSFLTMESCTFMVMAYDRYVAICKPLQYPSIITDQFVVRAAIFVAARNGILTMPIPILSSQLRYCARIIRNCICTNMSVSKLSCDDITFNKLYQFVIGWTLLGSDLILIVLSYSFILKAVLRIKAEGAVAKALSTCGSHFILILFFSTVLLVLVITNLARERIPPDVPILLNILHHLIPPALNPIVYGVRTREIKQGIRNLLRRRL
Summary of the method: as §1

Measured: odorant receptor agonist call

CCCCCCCCO
active: UniProt Q7TRN9
inactive: UniProt L7MU75 | UniProt L7N210 | UniProt Q3KPB0 | UniProt Q3U0P3 | UniProt Q7TQU8 | UniProt Q7TQV4 | UniProt Q7TR71 | UniProt Q7TR79 | UniProt Q7TRA3 | UniProt Q7TRE4 | UniProt Q7TRM0

COc1cc(C(=O)O)ccc1O
inactive: UniProt L7MU75 | UniProt L7N210 | UniProt Q3KPB0 | UniProt Q3U0P3 | UniProt Q7TQU8 | UniProt Q7TQV4 | UniProt Q7TR71 | UniProt Q7TR79 | UniProt Q7TRA3 | UniProt Q7TRE4

CCCCCC1=C(C)CCC1=O
inactive: UniProt L7MU75 | UniProt L7N210 | UniProt Q3KPB0 | UniProt Q3U0P3 | UniProt Q7TQU8 | UniProt Q7TQV4 | UniProt Q7TR71 | UniProt Q7TR79 | UniProt Q7TRA3 | UniProt Q7TRE4

CCCCCCCCCCO
inactive: UniProt L7MU75 | UniProt L7N210 | UniProt Q3KPB0 | UniProt Q3U0P3 | UniProt Q7TQU8 | UniProt Q7TQV4 | UniProt Q7TR71 | UniProt Q7TR79 | UniProt Q7TRA3 | UniProt Q7TRE4
